Experimental data as given in PMC3374645 (European Journal of Pharmaceutical Sciences, 2012).
≈ marks a conversion by molar mass, not a printed value. Like-named read-outs stand apart in the source and are kept apart here.

Key:
[1] = 2008, cited from earlier work
[2] = comparison value, no reference given; cited from earlier work
[3] = Simultaneous three-compartment model fit of i.v. and oral data; format: in vivo, Sprague–Dawley rats; settings: rat
Method in brief: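 Pooled i.v. (5.0 mg/kg) and oral (20, 40, 60 mg/kg gavage) rat plasma data were fitted simultaneously by generalized least squares with variance error models. The structural model had three compartments with combined zero-order/Michaelis–Menten limited systemic uptake. Models were discriminated by goodness-of-fit plots, residuals, SE, CV%, CI95% and lowest AIC.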

[4] = Saturation solubility, shake-flask in buffers, HPLC; format: physicochemical
Method in brief: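 Shake-flask method: excess test compound was placed in 1.0 mL citrate, HEPES or phosphate buffer at pH 2.0–8.0 and shaken 24 h at 25.0 ± 0.1 °C, 1500 rpm. Suspensions then stood unshaken overnight before centrifugation. Supernatants were filtered (0.1 µm) and measured by reverse-phase C18 HPLC at 242 nm.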

[5] = Parallel artificial membrane permeability assay; format: in vitro ADME; settings: PAMPA, pH 7.4, 4 h
[6] = Noncompartmental pharmacokinetics after oral administration; format: in vivo, Sprague–Dawley rats; settings: rat
Method in brief: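 Male Sprague–Dawley rats (240–350 g, n = 5/group) were fasted overnight and gavaged with 2% (w/v) test compound in ethanol/TPGS/water. Tail-vein plasma was sampled predose and 0.25–24 h, precipitated with acetonitrile, and run on C18 HPLC at 242 nm (nimesulide internal standard; 0.05–8.00 μg/mL calibration). Per-rat SHAM analysis used log-trapezoidal AUC, with CL = Dose/AUC.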

[7] = Three-compartment model fit after i.v. administration; format: in vivo, Sprague–Dawley rats; settings: rat, i.v. 5.0 mg/kg
Method in brief: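 Rats received a tail-vein injection of 5.0 mg/kg in ethanol/TPGS/water vehicle. Plasma was taken from 0.017 to 24 h and assayed by HPLC. Concentration–time data were fitted by generalized least squares to three-compartment mass-balance differential equations, seeded with noncompartmental estimates. Parameters are reported with CV%; Vss was taken as the sum of the compartment volumes.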

Caco-2 monolayers = test: Bidirectional permeability in Caco-2 monolayers; format: in vitro ADME
[8] = Partition coefficient in octanol:water system; format: physicochemical; settings: pH 7.0
Method in brief: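 Test compound (1.0 mg) was added to 4.0 mL of a 1:1 octanol:water mixture at pH 7.0 and shaken vigorously for 30 min. Phases were separated by centrifugation, passed through 0.1 µm filters and quantified by reverse-phase C18 HPLC (90% acetonitrile, 242 nm).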

Molecule: c1ccc2c(Cc3c[nH]c4ccccc34)c[nH]c2c1 [DIM, 3,3′-diindolylmethane]
- Cmax ([1]; single 100 mg dose ref Reed et al.): 32 ng/mL
- Cmax ([1]; single 200 mg dose ref Reed et al.): 104 ng/mL
- Cmax ([1]; single 300 mg dose ref Reed et al.): 108 ng/mL
- Log K0/w [2]: ≈ 4.0

Molecule: c1ccc(-c2ccc(C(c3c[nH]c4ccccc34)c3c[nH]c4ccccc34)cc2)cc1 [DIM-P, DIM-C-pPhC6H5]
- zero-order absorption site access rate ([3]; oral 20 mg/kg): 14 mg/h/kg
- zero-order absorption site access rate ([3]; oral 40 mg/kg): 28 mg/h/kg
- zero-order absorption site access rate ([3]; oral 60 mg/kg): 42 mg/h/kg
- CLC ([3]; simultaneous fit i.v. 5.0 and oral 20, 40, 60 mg/kg): 0.77 mL/min/kg
- Abmax (maximum absorption rate at saturation) ([3]; simultaneous fit i.v. and oral): 60.65 µg/min/kg
- CLd1 ([3]; simultaneous fit i.v. and oral): 0.606 mL/min/kg
- CLd2 ([3]; simultaneous fit i.v. and oral): 0.319 mL/min/kg
- FBIO ([3]; simultaneous fit i.v. and oral): 0.126
- SD50 (amount of drug at the absorption site at 50% saturation) ([3]; simultaneous fit i.v. and oral): 8.6797 mg/kg
- Tsite (time required for drug to reach absorption site) ([3]; simultaneous fit i.v. and oral): 85.20 min
- V1 ([3]; simultaneous fit i.v. and oral): 0.64606 L/kg
- V2 ([3]; simultaneous fit i.v. and oral): 0.0285 L/kg
- VC ([3]; simultaneous fit i.v. and oral): 0.0139 L/kg
- aqueous solubility ([4]; pH 2.0, 25 °C, 24 h shake-flask): 0.28 ± 0.03 µg/mL (≈ 0.703 µM)
- maximum aqueous solubility ([4]; pH 8.0, 25 °C, 24 h shake-flask): 0.73 ± 0.09 µg/mL
- overall solubility ([4]; pH range 2–8): less than 1.0 μg/mL
- donor-to-receptor apparent permeability (Papp) ([5]; stirred water layer): 2.69 ± 0.08 × 10^−6 cm/s
- donor-to-receptor apparent permeability (Papp) ([5]; unstirred water layer): 0.58 ± 0.07 × 10^−6 cm/s
- AUC0–24h /Dose ([6]; oral 20 mg/kg): 2.28 ± 0.46 (min/L) *10^−3
- AUMC0–24h ([6]; oral 20 mg/kg): 250.45 ± 62.42 μg × min^2/mL
- AUMC0–24h/Dose ([6]; oral 20 mg/kg): 0.012 ± 0.003 min^2/mL
- CL ([6]; oral 20 mg/kg): 0.8652 ± 0.0648 mL/min/kg
- Cmax ([6]; oral 20 mg/kg): 7210 ± 1190 ng/mL
- Cmax/dose ([6]; oral 20 mg/kg): 0.36 ± 0.06
- FBIO (absolute bioavailability) ([6]; oral 20 mg/kg): 0.13 ± 0.03
- MRT ([6]; oral 20 mg/kg): 5.47 ± 0.64 h
- Terminal t1/2 ([6]; oral 20 mg/kg): 6.91 ± 3.84 h
- Vss ([6]; oral 20 mg/kg): 0.49979 ± 0.223605 L/kg
- time of maximum plasma level ([6]; oral 20 mg/kg): 2 h
- AUMC0–24h ([6]; oral 40 mg/kg): 548.85 ± 207.09 μg × min^2/mL
- AUMC0–24h/Dose ([6]; oral 40 mg/kg): 0.014 ± 0.005 min^2/mL
- CL ([6]; oral 40 mg/kg): 0.8315 ± 0.0753 mL/min/kg
- Cmax ([6]; oral 40 mg/kg): 11270 ± 1040 ng/mL
- Cmax/dose ([6]; oral 40 mg/kg): 0.28 ± 0.03
- FBIO (absolute bioavailability) ([6]; oral 40 mg/kg): 0.12 ± 0.03
- MRT ([6]; oral 40 mg/kg): 6.29 ± 1.14 h
- Terminal t1/2 ([6]; oral 40 mg/kg): 7.86 ± 3.12 h
- Vss ([6]; oral 40 mg/kg): 0.54861 ± 0.16478 L/kg
- time of maximum plasma level ([6]; oral 40 mg/kg): 2 h
- AUC0–24h /Dose ([6]; oral 60 mg/kg): 2.32 ± 0.46 (min/L) *10^−3
- AUMC0–24h ([6]; oral 60 mg/kg): 912.16 ± 299.02 μg × min^2/mL
- AUMC0–24h/Dose ([6]; oral 60 mg/kg): 0.015 ± 0.005 min^2/mL
- CL ([6]; oral 60 mg/kg): 0.8397 ± 0.0582 mL/min/kg
- Cmax ([6]; oral 60 mg/kg): 17860 ± 1620 ng/mL
- Cmax/dose ([6]; oral 60 mg/kg): 0.30 ± 0.03
- FBIO (absolute bioavailability) ([6]; oral 60 mg/kg): 0.13 ± 0.03
- MRT ([6]; oral 60 mg/kg): 6.43 ± 0.81 h
- Terminal t1/2 ([6]; oral 60 mg/kg): 7.60 ± 2.34 h
- Vss ([6]; oral 60 mg/kg): 0.54239 ± 0.12804 L/kg
- time of maximum plasma level ([6]; oral 60 mg/kg): 3 h
- absolute bioavailability ([6]; oral, as stated in abstract): 0.13 ± 0.06
- apparent distributional phase [7]: < 2 h
- VSS ([7]; secondary parameter): 0.68285 L/kg
- t1/2 ([7]; secondary parameter): 10.653 h
- CLC ([7]; three compartment model): 0.74 mL/min/kg
- CLd1 ([7]; three compartment model): 0.56 mL/min/kg
- CLd2 ([7]; three compartment model): 0.29 mL/min/kg
- V1 ([7]; three compartment model): 0.64098 L/kg
- V2 ([7]; three compartment model): 0.02822 L/kg
- VC ([7]; three compartment model): 0.01365 L/kg
- Peff A–B (Caco-2 monolayers; Caco-2, apical pH 5): 0.34 ± 0.06 × 10^−6 cm/s
- Peff B–A (Caco-2 monolayers; Caco-2, apical pH 5): 0.53 ± 0.08 × 10^−6 cm/s
- Peff A–B (Caco-2 monolayers; Caco-2, apical pH 5.8): 0.33 ± 0.07 × 10^−6 cm/s
- Peff B–A (Caco-2 monolayers; Caco-2, apical pH 5.8): 0.50 ± 0.06 × 10^−6 cm/s
- Peff A–B (Caco-2 monolayers; Caco-2, apical pH 6.8): 0.35 ± 0.06 × 10^−6 cm/s
- Peff B–A (Caco-2 monolayers; Caco-2, apical pH 6.8): 0.52 ± 0.07 × 10^−6 cm/s
- average Peff, B–A (Caco-2 monolayers; Caco-2, basolateral to apical, average): 0.51 ± 0.09 × 10^−6 cm/s
- absorptive (A–B) versus secretive (B–A) transport (Caco-2 monolayers; bidirectional Caco-2, no active efflux): nearly unity
- Biopharmaceutics Classification System (BCS) class (Caco-2 monolayers; from low solubility and low permeability): Class IV
- experimental Log K0/w [8]: 6.79 ± 0.12 and ≈ 7.0

Molecule: Lucifer Yellow [reference compound]
- mean permeability of paracellular control (Caco-2 monolayers; Caco-2 monolayer integrity control): < 0.15 ×10⁻⁶ cm/s
